Data: ChEMBL document CHEMBL2016504, “New saccharin derivatives as tyrosinase inhibitors” (Bioorg Med Chem, 2012)

Tested on: Musa x paradisiaca
Assay: Competitive inhibition of banana tyrosinase using catechol as substrate by Lineweaver-Burk plot analysis
How it was run: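 Banana PPO was partially purified: ammonium sulfate to 80% saturation, dialysis in 5 mM phosphate, then a Sepharose 4B-tyrosine-p-aminobenzoic acid affinity column eluted with 1 M NaCl, 5 mM phosphate, pH 7.0. Catechol oxidation was read as the rise in A420, in duplicate, corrected for non-enzymatic change. Ki and inhibition type came from Lineweaver–Burk 1/V vs 1/[S] plots at two inhibitor levels (0.01–0.20 mM).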

Kic	SMILES
12.1 µM	O=C(Nc1cccc(F)c1)Nc1ccc2c(c1)S(=O)(=O)NC2=O
16.6 µM	COc1ccc(NC(=O)Nc2ccc3c(c2)S(=O)(=O)NC3=O)cc1
40.2 µM	O=C(Nc1ccc(Cl)cc1)Nc1ccc2c(c1)S(=O)(=O)NC2=O
13.7 µM	O=C1NS(=O)(=O)c2cc(NC(=S)Nc3cc(Cl)cc(Cl)c3)ccc21
22 µM	O=C(Nc1ccc([N+](=O)[O-])cc1)Nc1ccc2c(c1)S(=O)(=O)NC2=O
3.95 µM	O=C1NS(=O)(=O)c2cc(NC(=S)Nc3cccc(I)c3)ccc21
9.96 µM	Cc1ccc(NC(=S)Nc2ccc3c(c2)S(=O)(=O)NC3=O)cc1
11.1 µM	O=C1NS(=O)(=O)c2cc(NC(=S)Nc3cccc(F)c3)ccc21
10.1 µM	O=C1NS(=O)(=O)c2cc(NC(=S)Nc3ccc(Cl)cc3Cl)ccc21
14.1 µM	COc1cccc(NC(=O)Nc2ccc3c(c2)S(=O)(=O)NC3=O)c1
16.2 µM	Cc1ccc(NC(=O)Nc2ccc3c(c2)S(=O)(=O)NC3=O)cc1
14.8 µM	O=C1NS(=O)(=O)c2cc(NC(=S)Nc3ccc(F)cc3)ccc21
14.9 µM	O=C(Nc1ccc(Cl)c(Cl)c1)Nc1ccc2c(c1)S(=O)(=O)NC2=O
35.1 µM	O=C(Nc1ccc2c(c1)S(=O)(=O)NC2=O)Nc1ccccc1F
10.7 µM	O=C1NS(=O)(=O)c2cc(NC(=S)Nc3ccccc3)ccc21
13.4 µM	O=C(Nc1ccccc1)Nc1ccc2c(c1)S(=O)(=O)NC2=O
9.81 µM	COc1ccc(NC(=S)Nc2ccc3c(c2)S(=O)(=O)NC3=O)cc1
15.6 µM	O=C(Nc1ccc(F)cc1)Nc1ccc2c(c1)S(=O)(=O)NC2=O
16.9 µM	O=C(Nc1cccc([N+](=O)[O-])c1)Nc1ccc2c(c1)S(=O)(=O)NC2=O
5.85 µM	O=C(Nc1cccc(Cl)c1)Nc1ccc2c(c1)S(=O)(=O)NC2=O
4.23 µM	O=C1NS(=O)(=O)c2cc(NC(=S)Nc3ccccc3F)ccc21
13.6 µM	Nc1ccc2c(c1)S(=O)(=O)NC2=O
28.3 µM	O=C1NS(=O)(=O)c2cc(NC(=S)Nc3cccc(Cl)c3)ccc21
19.5 µM	O=C1NS(=O)(=O)c2cc(NC(=S)Nc3ccc([N+](=O)[O-])cc3)ccc21

Biological target: not listed separately
Assay: Inhibition of desert banana tyrosinase using p-cresol as substrate
Design: species or system Musa acuminata

IC50	Ki	SMILES
322 µM		N[C@@H](CS)C(=O)O [CYSTEINE]
65 µM		O=S(O)S(=O)(=O)O [SODIUM METABISULFITE]
437 µM	530 µM	O=C1O[C@H]([C@@H](O)CO)C(O)=C1O [ASCORBIC ACID]
63 µM		O[C@@H](CS)[C@@H](O)CS (relative stereo) [DITHIOTHREITOL]
